Data set [1] addresses T1, Sodium/nucleoside cotransporter 2 (Rattus norvegicus, UniProt Q62773).
T1 sequence (Q62773 whole entry): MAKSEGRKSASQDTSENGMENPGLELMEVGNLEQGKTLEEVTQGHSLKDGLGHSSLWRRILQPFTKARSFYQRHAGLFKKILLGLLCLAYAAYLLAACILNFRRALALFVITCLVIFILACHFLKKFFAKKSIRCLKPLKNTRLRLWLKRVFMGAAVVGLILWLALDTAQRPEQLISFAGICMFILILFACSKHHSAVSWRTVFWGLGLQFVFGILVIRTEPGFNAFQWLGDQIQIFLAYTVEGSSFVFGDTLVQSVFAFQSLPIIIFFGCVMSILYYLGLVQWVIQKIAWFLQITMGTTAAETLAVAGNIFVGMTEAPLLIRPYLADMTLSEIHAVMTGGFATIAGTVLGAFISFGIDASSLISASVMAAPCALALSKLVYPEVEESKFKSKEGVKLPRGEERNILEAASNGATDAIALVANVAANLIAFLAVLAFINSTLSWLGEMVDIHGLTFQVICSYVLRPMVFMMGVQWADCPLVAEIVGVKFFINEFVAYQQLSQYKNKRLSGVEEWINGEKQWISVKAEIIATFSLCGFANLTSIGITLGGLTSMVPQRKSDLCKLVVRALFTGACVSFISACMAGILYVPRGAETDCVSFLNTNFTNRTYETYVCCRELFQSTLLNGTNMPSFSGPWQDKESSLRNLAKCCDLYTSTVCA
Put plainly: Inhibition of rat CNT2 expressed in African green monkey COS7 cells assessed as reduction of [14C]-inosine uptake by liquid scintillation counting analysis. The class given is cell-based, COS-7. In short, it runs like this:
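rCNT2 transiently expressed in COS-7 cells, used 2 days post-transfection. 10 µM [14C]inosine uptake at 37 °C for 30 min in the presence of 10 µM NBMPR. Uptake run with Na+ or with choline replacing Na+, pH 7.4; the Na+-dependent difference defined 100% transport. Scintillation read-out; IC50 by nonlinear regression, ≥3 independent runs.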

Data set [2] addresses T2, Sodium/nucleoside cotransporter 2 (Homo sapiens, UniProt O43868).
T2 sequence (O43868 whole entry): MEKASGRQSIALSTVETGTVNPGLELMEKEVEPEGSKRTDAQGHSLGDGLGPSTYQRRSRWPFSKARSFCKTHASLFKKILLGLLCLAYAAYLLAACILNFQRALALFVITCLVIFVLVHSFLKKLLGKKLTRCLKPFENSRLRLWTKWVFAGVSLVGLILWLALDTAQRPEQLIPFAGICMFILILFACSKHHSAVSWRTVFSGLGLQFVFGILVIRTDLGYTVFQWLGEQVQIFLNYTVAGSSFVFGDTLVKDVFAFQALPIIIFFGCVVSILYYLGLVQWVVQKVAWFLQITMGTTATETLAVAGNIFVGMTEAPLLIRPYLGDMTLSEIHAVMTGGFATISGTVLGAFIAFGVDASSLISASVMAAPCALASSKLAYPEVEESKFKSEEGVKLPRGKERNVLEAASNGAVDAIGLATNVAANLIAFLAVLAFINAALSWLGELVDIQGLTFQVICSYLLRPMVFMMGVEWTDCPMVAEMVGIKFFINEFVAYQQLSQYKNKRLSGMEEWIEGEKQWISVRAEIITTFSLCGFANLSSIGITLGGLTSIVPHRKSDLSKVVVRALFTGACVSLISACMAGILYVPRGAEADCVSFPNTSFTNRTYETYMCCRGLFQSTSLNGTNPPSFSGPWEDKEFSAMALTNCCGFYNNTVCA
Nature of the data set: Inhibition of human CNT2 expressed in African green monkey COS7 cells assessed as reduction of [14C]-inosine uptake by liquid scintillation counting analysis. The data set is classed as cell-based, COS-7. The method in brief: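 COS-7 cells transiently transfected with hCNT2 in pCI-neo, assayed after 2 days. Pretreated in Na+-free choline buffer, 37 °C, 2×10 min. Uptake of 10 µM [14C]inosine for 30 min at 37 °C with 10 µM NBMPR, ±Na+, pH 7.4. Na+-dependent uptake set as 100%; lysate counted by scintillation. IC50 by nonlinear regression, ≥3 experiments; top concentration 100 µM.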

Data set [3] concerns Rattus norvegicus. Nature of the data set: Suppression of adenosine/inosine/guanosine mixture-induced elevation of uric acid level in potassium oxonate-treated Sprague-Dawley rat plasma at 50 mg/kg, po measured after 1 hr by phosphotungstic acid method. The class given is functional. In short, it runs like this: (§1)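 Male SD rats, 5 weeks old, fasted overnight, given potassium oxonate 100 mg/kg sc. After 1 h, a purine mix (adenosine:inosine:guanosine 1:1:1, 50 mg/kg) was given orally together with the test compound (50, or 0.1–10 mg/kg). Aortic blood taken 1 h later under anesthesia; plasma uric acid measured by phosphotungstic acid method. Mean ± SEM; Student's t or Dunnett's test.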

Data set [4] is described as follows: Solubility of compound in JP2 at pH 6.8 after 1 hr at 37 degC. The class given is physicochemical. The settings on record: JP2, pH 6.8. In short, it runs like this: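 Solubility measured in JP2, a 1:1 mix of pH 6.8 phosphate buffer and water, after incubation for 1 h at 37 °C.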
Data set [5] is described as follows: Volume of distribution at steady state in Sprague-Dawley rat at 1 mg/kg, iv by LC/MS analysis. The class given is ADME, organism-based. The settings on record: in vivo, read-out: Vdss. The method in brief: (§2)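 Male SD rats, 6 weeks old, fasted 16 h; 1.0 mg/mL/kg tail-vein bolus in dimethylacetamide/5% glucose (1:1 v/v). Jugular blood at 2 min and 0.25–24 h. Plasma deproteinized with acetonitrile plus warfarin internal standard, then LC/MS. Noncompartmental analysis; CLtot, Vdss and t1/2 derived from the iv data.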

Data set [6] in a line: Half life in Sprague-Dawley rat at 1 mg/kg, iv by LC/MS analysis. The data set is classed as ADME, organism-based. Conditions: in vivo. The method in brief: as §2
Data set [7] can be described thus: Tmax in Sprague-Dawley rat at 10 mg/kg, po by LC/MS analysis. The class given is ADME, organism-based. The settings on record: in vivo. The method in brief: (§3)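 Male SD rats, 6 weeks old, fasted 16 h; oral dose 10 mg/5 mL/kg as a suspension in 0.5% sodium carboxymethylcellulose. Jugular blood at 0.25, 0.5, 1, 2, 4, 6, 8 and 24 h. Acetonitrile-deproteinized plasma with warfarin internal standard analysed by LC/MS. Parameters from noncompartmental analysis.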

Data set [8] in a line: AUC (0 to infinity) in Sprague-Dawley rat at 10 mg/kg, po by LC/MS analysis. The data set is classed as ADME, organism-based. Further details: dose 10 mg/kg, route oral, time infinity. The settings on record: in vivo. The method in brief: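 Fasted (16 h) 6-week-old male SD rats were dosed orally at 10 mg/5 mL/kg as a suspension in 0.5% sodium carboxymethylcellulose. Heparinized jugular blood was sampled at 0.25, 0.5, 1, 2, 4, 6, 8 and 24 h. Plasma was deproteinized with acetonitrile plus warfarin internal standard and quantified by gradient C18 LC against a 1-5000 ng/mL standard curve. AUC was derived noncompartmentally.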

A short description of data set [9]: Cmax in Sprague-Dawley rat at 10 mg/kg, po by LC/MS analysis. Conditions: in vivo. The class given is ADME, organism-based. Details: dose 10 mg/kg, route oral. In short, it runs like this: as §3
In data set [10] the test system is Rattus norvegicus. Nature of the data set: Suppression of adenosine/inosine/guanosine mixture-induced elevation of uric acid level in potassium oxonate-treated Sprague-Dawley rat plasma at 1 to 10 mg/kg, po measured after 1 hr by phosphotungstic acid method. The data set is classed as functional, organism-based. The method in brief:
as §1

Data set [11] in a line: AUC (0 to infinity) in Sprague-Dawley rat at 1 mg/kg, iv by LC/MS analysis. The data set is classed as ADME, organism-based. Details: dose 1 mg/kg, route intravenous, time infinity. The settings on record: in vivo. In short, it runs like this: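 Male SD rats (6 weeks old, fasted 16 h) received a tail-vein bolus of 1.0 mg/mL/kg in dimethylacetamide/5% glucose (1:1 v/v). Heparinized jugular blood was drawn at 2 min and 0.25, 1, 2, 4, 6, 8 and 24 h. Plasma was acetonitrile-deproteinized with warfarin internal standard and run by gradient LC on a C18 column, calibrated 1-5000 ng/mL. AUC came from noncompartmental analysis.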

The nature of data set [12]: Clearance in Sprague-Dawley rat at 1 mg/kg, iv by LC/MS analysis. The settings on record: in vivo. The class given is ADME, organism-based. The method in brief: as §2
Data set [13] is described as follows: Oral bioavailability in Sprague-Dawley rat at 10 mg/kg by LC/MS analysis. The data set is classed as ADME, organism-based. The settings on record: in vivo. The method in brief:
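Oral F in fasted male SD rats from noncompartmental AUCs. Oral arm: 10 mg/kg suspended in 0.5% CMC-Na. IV arm: 1.0 mg/kg in dimethylacetamide/5% glucose. F = (AUCpo/AUCiv)×(dose iv/dose po)×100. Plasma measured by LC/MS.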

pIC50: −log10 of the molar value. In brackets after ≈: the same amount, converted by molar mass. Activity calls are given as the source filed them.

One may read the pIC50 as the IC50 on a negative log10 scale, so that one unit is a factor of ten. What is called solubility is the concentration that dissolves in the medium under given conditions. For `Nc1ncnc2c1nc(NCc1ccc(-c3ccccc3)c(OCCCCO)c1)n2[C@@H]1O[C@H](CO)[C@@H](O)[C@H]1O`, the values for the pIC50 in data set [1] and in data set [2] were 4.42 and 6.03, respectively. Also, in data set [3], the Activity was 42%. The molecule further yielded a solubility at 1 h in [4] of 190 µg/mL (≈ 354 µM).

What is called half-life is the time needed for the level to fall by half in the phase considered. Usually Tmax stands for the time from dosing to the highest level. The term AUC(0-inf) denotes total exposure, with the tail of the curve extrapolated. Broadly, the Cmax is the maximum level reached in the sampled fluid or tissue. The term clearance denotes a measure of how efficiently the substance is removed, as volume per time. As usually defined, the bioavailability is the share of a dose that reaches the circulation, judged against a reference dose that is usually intravenous. As for `OCCCCOc1cc(CNc2nc3ccccc3n2[C@@H]2O[C@H](CO)[C@@H](O)[C@H]2O)ccc1-c1ccccc1`, the pIC50 in [1] was 5.82; in data set [2], 7.21. In [5], the Vd worked out at 0.117 L/kg. In data set [6], the half-life was 1.7 h. The time of peak concentration (Tmax) in [7] was 0.83 h. Further, the AUC(0-inf) in data set [8] worked out at 0.25 µM·h; in [11], 5 µM·h. The molecule further showed a Cmax in data set [9] of 110 nM. Moreover, the result in data set [10] was Active. Further, the concentration in solution in data set [4] (solubility at 1 h) came to 120 µg/mL (≈ 231 µM). Further, the clearance in data set [12] is 6.57 mL/min/kg. Besides, the bioavailability in data set [13] is 0.51%.

(Values after ChEMBL document CHEMBL3808276, “Identification of Adenine and Benzimidazole Nucleosides as Potent Human Concentrative Nucleoside Transporter 2 Inhibitors: Potential Treatment for Hyperuricemia and Gout” (J Med Chem, 2016).)
